ChEMBL document CHEMBL2331520, “Synthesis, surface tension properties and antibacterial activities of amphiphilic D-galactopyranose derivatives” (Eur J Med Chem, 2013)
In brackets after ≈: the same amount, converted by molar mass.

Experiments:
Staphylococcus aureus = assay: Antibacterial activity against Staphylococcus aureus subsp aureus CIP 53.154 assessed as growth inhibition at 30 degC after 24 hrs by liquid broth dilution method; assay type: functional; details: CIP 53.154, 24 h
Procedure, shortened: (§1)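 Strains kept at -80 °C in LB broth with 20% glycerol and grown from 1% (v/v) stock in nutritive broth (yeast extract 1 g/L, meat extract 2 g/L, peptone 5 g/L, NaCl 5 g/L) at 30 °C. Overnight culture adjusted to 0.5 McFarland (~1.5 × 10⁸ cfu/mL). Compound stock 1 g/L in DMSO, serially diluted in broth 1:2 to 1:512, mixed 1:1 with inoculum. Incubation 24 h, 150 rpm, 30 °C. OD600 read; MIC = lowest concentration with no OD increase in all replicates versus negative control.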

[1] = system: Mycolicibacterium smegmatis; assay: Antibacterial activity against Mycobacterium smegmatis CIP 73.26 assessed as growth inhibition at 37 degC after 24 hrs by liquid broth dilution method; assay type: functional; details: CIP 73.26, 24 h
Procedure, shortened: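 Inoculum at 0.5 McFarland (~1.5 × 10⁸ cfu/mL). DMSO stock (1 g/L) serially diluted in the same medium 1:2 to 1:512. Shaken 24 h at 150 rpm, 37 °C. MIC = lowest concentration with no OD600 rise in any replicate versus negative control.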

Micrococcus luteus = assay: Antibacterial activity against Micrococcus luteus CIP 53.45 assessed as growth inhibition at 30 degC after 24 hrs by liquid broth dilution method; assay type: functional; details: CIP 53.45, 24 h; procedure, shortened: as §1
[2] = system: Geobacillus stearothermophilus; assay: Antibacterial activity against Bacillus stearothermophilus ATTC 12980 assessed as growth inhibition at 30 degC after 24 hrs by liquid broth dilution method; assay type: functional; details: ATTC 12980, 24 h; procedure, shortened: as §1
Sinorhizobium meliloti = assay: Antibacterial activity against Sinorhizobium meliloti Rm1021 assessed as growth inhibition at 30 degC after 24 hrs by liquid broth dilution method; assay type: functional; details: Rm1021, 24 h; procedure, shortened: as §1
Pseudomonas aeruginosa = assay: Antibacterial activity against Pseudomonas aeruginosa CIP A22 assessed as growth inhibition at 30 degC after 24 hrs by liquid broth dilution method; assay type: functional; details: CIP A22, 24 h; procedure, shortened: as §1
Escherichia coli = assay: Antibacterial activity against Escherichia coli ATCC 10536 assessed as growth inhibition at 30 degC after 24 hrs by liquid broth dilution method; assay type: functional; details: ATCC 10536, 24 h; procedure, shortened: as §1
Dickeya chrysanthemi = assay: Antibacterial activity against Erwinia chrysanthemi EC3937 assessed as growth inhibition at 30 degC after 24 hrs by liquid broth dilution method; assay type: functional; details: EC3937, 24 h; procedure, shortened: as §1
Enterobacter cloacae = assay: Antibacterial activity against Enterobacter cloacae ATCC 13047 assessed as growth inhibition at 30 degC after 24 hrs by liquid broth dilution method; assay type: functional; details: ATCC 13047, 24 h; procedure, shortened: as §1
Citrobacter freundii = assay: Antibacterial activity against Citrobacter freundii ATCC 6750 assessed as growth inhibition at 30 degC after 24 hrs by liquid broth dilution method; assay type: functional; details: ATCC 6750, 24 h; procedure, shortened: as §1
[3] = Critical micelle concentration of the compound by wilhelmy method; assay type: physicochemical
Procedure, shortened: (§2)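 Wilhelmy plate method at 293 K. Concentrated solution added stepwise from a syringe into ultrapure water, stirred gently 30 s after each addition, then equilibrium surface tension read. Each value is the mean of at least three measurements (SD within ±1.5% of mean). Transducer precision 0.1 mN/m; platinum plate flame-cleaned. Surface tension plotted against molar concentration to give CMC and γCMC.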

[4] = Gamma critical micelle concentration of the compound by wilhelmy method; assay type: physicochemical; procedure, shortened: as §2

MIC (Staphylococcus aureus) [µg/mL] | MIC [1] [µg/mL] | MIC (Micrococcus luteus) [µg/mL] | MIC [2] [µg/mL] | MIC (Sinorhizobium meliloti) [µg/mL] | MIC (Pseudomonas aeruginosa) [µg/mL] | MIC (Escherichia coli) [µg/mL] | MIC (Dickeya chrysanthemi) [µg/mL] | MIC (Enterobacter cloacae) [µg/mL] | MIC (Citrobacter freundii) [µg/mL] | CMC [3] | gammaCMC [4] | SMILES
≥ 250 | ≥ 250 | ≥ 250 | ≥ 250 | ≥ 250 | ≥ 250 | ≥ 250 | ≥ 250 | ≥ 250 | ≥ 250 |  |  | CCCCCCCCOC[C@H]1O[C@@H]2OC(C)(C)O[C@@H]2[C@H]2OC(C)(C)O[C@H]21
≥ 250 | ≥ 250 | ≥ 250 | ≥ 250 | ≥ 250 | ≥ 250 | ≥ 250 | ≥ 250 | ≥ 250 | ≥ 250 |  |  | CCCCCCCCCCCCOC[C@H]1O[C@@H]2OC(C)(C)O[C@@H]2[C@H]2OC(C)(C)O[C@H]21
≥ 250 | ≥ 250 | ≥ 250 | ≥ 250 | ≥ 250 | ≥ 250 | ≥ 250 | ≥ 250 | ≥ 250 | ≥ 250 | Not Active | Not Active | CCCCCCCCCCCCOC[C@H]1O[C@H](O)[C@H](O)[C@@H](O)[C@H]1O
125 (≈ 281 µM) | 62.5 (≈ 141 µM) | 62.5 (≈ 141 µM) | 62.5 (≈ 141 µM) | 62.5 (≈ 141 µM) | 62.5 (≈ 141 µM) | 62.5 (≈ 141 µM) | 62.5 (≈ 141 µM) | 62.5 (≈ 141 µM) | 62.5 (≈ 141 µM) |  |  | CCCCCCCCOCCCCOC[C@H]1O[C@@H]2OC(C)(C)O[C@@H]2[C@H]2OC(C)(C)O[C@H]21
125 (≈ 284 µM) | 62.5 (≈ 142 µM) | 62.5 (≈ 142 µM) | 62.5 (≈ 142 µM) | 62.5 (≈ 142 µM) | 62.5 (≈ 142 µM) | 62.5 (≈ 142 µM) | 62.5 (≈ 142 µM) | 62.5 (≈ 142 µM) | 62.5 (≈ 142 µM) |  |  | CCCCCCCCOCC#CCOC[C@H]1O[C@@H]2OC(C)(C)O[C@@H]2[C@H]2OC(C)(C)O[C@H]21
125 (≈ 269 µM) | 62.5 (≈ 135 µM) | 62.5 (≈ 135 µM) | 62.5 (≈ 135 µM) | 62.5 (≈ 135 µM) | 125 (≈ 269 µM) | 62.5 (≈ 135 µM) | 62.5 (≈ 135 µM) | 62.5 (≈ 135 µM) | 125 (≈ 269 µM) |  |  | CCCCCCCCOc1ccc(OC[C@H]2O[C@@H]3OC(C)(C)O[C@@H]3[C@H]3OC(C)(C)O[C@H]32)cc1
125 (≈ 250 µM) | 31.2 (≈ 62.4 µM) | 15.6 (≈ 31.2 µM) | 31.2 (≈ 62.4 µM) | 62.5 (≈ 125 µM) | 62.5 (≈ 125 µM) | 62.5 (≈ 125 µM) | 62.5 (≈ 125 µM) | 62.5 (≈ 125 µM) | 62.5 (≈ 125 µM) |  |  | CCCCCCCCCCCCOCCCCOC[C@H]1O[C@@H]2OC(C)(C)O[C@@H]2[C@H]2OC(C)(C)O[C@H]21
125 (≈ 252 µM) | 62.5 (≈ 126 µM) |  | 15.6 (≈ 31.4 µM) | 62.5 (≈ 126 µM) | 62.5 (≈ 126 µM) | 62.5 (≈ 126 µM) | 62.5 (≈ 126 µM) | 62.5 (≈ 126 µM) | 62.5 (≈ 126 µM) |  |  | CCCCCCCCCCCCOCC#CCOC[C@H]1O[C@@H]2OC(C)(C)O[C@@H]2[C@H]2OC(C)(C)O[C@H]21
125 (≈ 240 µM) | 62.5 (≈ 120 µM) | 31.2 (≈ 60 µM) | 62.5 (≈ 120 µM) | 62.5 (≈ 120 µM) | 125 (≈ 240 µM) | 62.5 (≈ 120 µM) | 62.5 (≈ 120 µM) | 62.5 (≈ 120 µM) | 62.5 (≈ 120 µM) |  |  | CCCCCCCCCCCCOc1ccc(OC[C@H]2O[C@@H]3OC(C)(C)O[C@@H]3[C@H]3OC(C)(C)O[C@H]32)cc1
125 (≈ 343 µM) | 62.5 (≈ 171 µM) | 62.5 (≈ 171 µM) | 62.5 (≈ 171 µM) | 62.5 (≈ 171 µM) | 62.5 (≈ 171 µM) | 62.5 (≈ 171 µM) | 62.5 (≈ 171 µM) | 62.5 (≈ 171 µM) | 125 (≈ 343 µM) | 0.3 mmol/L | 30 mN/meter | CCCCCCCCOCCCCOC[C@H]1O[C@H](O)[C@H](O)[C@@H](O)[C@H]1O
125 (≈ 347 µM) | 62.5 (≈ 173 µM) | 62.5 (≈ 173 µM) | 62.5 (≈ 173 µM) | 62.5 (≈ 173 µM) | 125 (≈ 347 µM) | 62.5 (≈ 173 µM) | 62.5 (≈ 173 µM) | 62.5 (≈ 173 µM) | 125 (≈ 347 µM) | 0.06 mmol/L | 30 mN/meter | CCCCCCCCOCC#CCOC[C@H]1O[C@H](O)[C@H](O)[C@@H](O)[C@H]1O
125 (≈ 325 µM) | 62.5 (≈ 163 µM) | 62.5 (≈ 163 µM) | 62.5 (≈ 163 µM) | 62.5 (≈ 163 µM) | 125 (≈ 325 µM) | 62.5 (≈ 163 µM) | 62.5 (≈ 163 µM) | 62.5 (≈ 163 µM) | 125 (≈ 325 µM) | Not Active | Not Active | CCCCCCCCOc1ccc(OC[C@H]2O[C@H](O)[C@H](O)[C@@H](O)[C@H]2O)cc1
125 (≈ 297 µM) | 62.5 (≈ 149 µM) | 15.6 (≈ 37.1 µM) | 31.2 (≈ 74.3 µM) | 62.5 (≈ 149 µM) | 62.5 (≈ 149 µM) | 62.5 (≈ 149 µM) | 62.5 (≈ 149 µM) | 62.5 (≈ 149 µM) | 62.5 (≈ 149 µM) | 0.023 mmol/L | 48 mN/meter | CCCCCCCCCCCCOCCCCOC[C@H]1O[C@H](O)[C@H](O)[C@@H](O)[C@H]1O
62.5 (≈ 150 µM) | 62.5 (≈ 150 µM) | 3.91 (≈ 9.39 µM) | 7.81 (≈ 18.7 µM) | 31.2 (≈ 75 µM) | 62.5 (≈ 150 µM) | 62.5 (≈ 150 µM) | 62.5 (≈ 150 µM) | 62.5 (≈ 150 µM) | 62.5 (≈ 150 µM) | 0.032 mmol/L | 35 mN/meter | CCCCCCCCCCCCOCC#CCOC[C@H]1O[C@H](O)[C@H](O)[C@@H](O)[C@H]1O
125 (≈ 284 µM) | 62.5 (≈ 142 µM) | 62.5 (≈ 142 µM) | 62.5 (≈ 142 µM) | 62.5 (≈ 142 µM) | 62.5 (≈ 142 µM) | 62.5 (≈ 142 µM) | 62.5 (≈ 142 µM) | 62.5 (≈ 142 µM) | 125 (≈ 284 µM) | 3.1 mmol/L | 54 mN/meter | CCCCCCCCCCCCOc1ccc(OC[C@H]2O[C@H](O)[C@H](O)[C@@H](O)[C@H]2O)cc1
< 0.98 | 1.95 (≈ 6.03 µM) | < 0.98 | 3.9 (≈ 12.1 µM) | < 0.98 | 1.95 (≈ 6.03 µM) | < 0.98 | 0.98 (≈ 3.03 µM) | < 0.98 | 7.8 (≈ 24.1 µM) |  |  | O=C(N[C@H](CO)[C@H](O)c1ccc([N+](=O)[O-])cc1)C(Cl)Cl [CHLORAMPHENICOL]
